This is a sample that favours compounds with a hit; in the whole collection about 27% have one here.
CYP2C19 inhib – human CYP2C19 inhibition | P33261 | CYP2C19 Supersomes, luciferin-H EGE luminescence, 30 min | inhibition, % at 5 µM | 21% of 96,000 active;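 active = CYP2C19 inhibition above a set limit at 5 µM in the primary screen, cut at about 50% in these data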;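 also: plate controls were negative control wells for no effect and 2.5 mM tranylcypromine positive control for full effect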
Cav3 T inh – human Cav3.2 channel inhibition, primary screen. Cav3.2-expressing cells, Fluo-4 calcium fluorescence FDSS; hits give low values. B-score at 10 µM. 4% of 100,000 active. AID 449739;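 active = single-dose well whose peak fluorescence ratio is a statistical outlier from its plate by either plate-standardised score or position-corrected B-score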
CYP2C9 act – CYP2C9 (human) activation | P11712 | recombinant CYP2C9, luciferin-H conversion, luminescence; hits give high values; factor 1 = untreated enzyme, 0 = blocked | activation factor at 5 µM | 1.4% of 96,000 active;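 active = activation factor of 2 or more for CYP2C9 at a 5 µM dose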;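 also: 0 = sulfaphenazole-blocked wells and 1 = vehicle-only wells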
HIV Rev-RRE inh – HIV Rev-RRE protein-RNA interaction inhibition. 0.79% of 97,000 active. Rev peptide-RRE RNA binding, FRET. inhibition, % at 8 µM;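 active = inhibition above the screen-wide mean plus 3 SD, cut at about 35% in these data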;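 also: 0% = median DMSO wells and 100% = median Neomycin B control wells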
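Assay system: labelled RRE RNA duplex and labelled Rev peptide / Medium: HEPES pH 7.5 salt buffer with EDTA / Reagent: labelled Rev peptide / Schedule: 5 + 15 min at 25 °C / Signal: FRET, excitation 480 nm, emission 540 nm donor and 671 nm acceptor / Benchmarks: DMSO and neomycin B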
CYP2C9 inh – inhibitors of human CYP2C9 | P11712 | CYP2C9 Supersomes, luciferin-H conversion, luminescence | inhibition, % at 5 µM | 20% of 96,000 active;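 active = blocking of liver enzyme CYP2C9 beyond about 50% at 5 µM, limit read from the data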
CYP2C19 activ – activators of human cytochrome P450 2C19; activation factor at 5 µM; recombinant CYP2C19, luciferin-H EGE luminescence; hits give high values; 0 = fully inhibited enzyme, 1 = untreated enzyme; 96,000 tested, under 10 active;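 active = activation factor of at least 2 at 5 µM in the primary screen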;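 also: 0 = wells with 2.5 mM tranylcypromine and 1 = vehicle-only wells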
Numbers without * were called inactive; nt = no result shown.

SMILES	CYP2C19 inhib	Cav3 T inh	CYP2C9 act	HIV Rev-RRE inh	CYP2C9 inh	CYP2C19 activ
O=C(Cn1c(=O)oc2ccccc21)c1ccccc1	93*	nt	0.7	13	25	0.1
COCCNC(=O)CN(Cc1ccc(Cl)cc1)S(C)(=O)=O	16	-0.28	1.1	7	-12	0.8
CCN(C(=O)C1CCN(S(=O)(=O)c2ccc3c(c2)oc(=O)n3C)CC1)c1cccc(C)c1	10	-0.0015	1	3	0	0.9
Cc1cc(NC(=O)CSc2ccc3nnc(-c4cccs4)n3n2)no1	14	nt	0.2	0	75*	0.9
COC(=O)c1sc(OC)cc1OCc1ccc(C)cc1	53*	-0.049	1.1	0	-10	0.5
CCc1cccc(OCC(=O)Nc2ccc(S(=O)(=O)Nc3onc(C)c3C)cc2)c1	7	nt	0.2	0	80*	0.9
Cc1cccc(NC(=S)N(CCN(C)C)C(C)c2ccccn2)c1 (stereo unspecified)	12	0.013	1	5	2	0.9
O=C(CN1CCC(n2nnc3cc(C(F)(F)F)ccc32)CC1)Nc1ccc2c(c1)CCC2	54*	-0.43	0.2	6	79*	0.5
COc1ccc(OC)c(S(=O)(=O)N2CCc3ccccc32)c1	77*	-1.2	1.2	1	-21	0.2
Cc1noc(C)c1COC(=O)CCc1nc2ccccc2c(=O)[nH]1	41	-0.55	0.4	2	59*	0.6
COCCNC(=O)CSc1nc2ccc(N3CCOCC3)cc2c(=O)n1Cc1ccc(OC)cc1	49	1.3	0.2	-1	84*	0.5
COc1ccccc1CO/N=C/NC(=O)c1c(OC)ccnc1Oc1ccc(F)cc1	97*	-0.66	0.2	6	77*	0
Cc1ccc(S(=O)(=O)NC(CC(=O)NCC2CCCO2)c2ccco2)cc1 (stereo unspecified)	0	0.25	1.1	8	-8	1
c1ccc2nc3c(nc2c1)c1ccccc1n3CCN1CCOCC1	29	-0.03	0.8	7	21	0.7
O=C(c1ccc2c(c1)OCO2)N1CCN(c2ccc(Cl)cc2)CC1	97*	-1.3	0.1	2	89*	0
O=C(NOC(=O)c1ccccc1Cl)c1cccs1	-10	0.0062	0.5	11	51*	1.1
COc1ccc(-c2nc(CS(=O)(=O)CC(=O)Nc3ccc(Cl)cc3)c(C)o2)cc1	48	-5.3*	0.7	nt	26	0.5
Cc1cccc(/N=C/c2c(O)cc(C)oc2=O)n1	-15	-0.026	1.1	nt	-11	1.1
CCC12CCCN3CCC4(C(=C(C(=O)OC)C1)Nc1ccccc14)C32 (stereo unspecified)	63*	-0.27	0.4	2	58*	0.4
CCN(Cc1ccccc1)C(c1ccccn1)c1nnnn1C(C)(C)CC (stereo unspecified)	86*	-2.9	0.3	9	71*	0.1
Cc1ccc(NC(=O)NC2CCCN2S(=O)(=O)c2ccc(Cl)cc2)cc1 (stereo unspecified)	73*	-1.6	0.1	10	87*	0.3
CCCCNC(=O)c1onc(CSc2cccc(F)c2)c1C(=O)O	9	-0.62	0.3	0	66*	0.9
Cc1ccc(CCNC(=O)C2CCC(=O)N2C(C)C)cc1 (stereo unspecified)	-8	-0.33	1.2	nt	-19	1.1
Cc1ccccc1-n1c(C)nnc1SCc1nc2ccccc2s1	76*	-0.56	0.8	4	22	0.2
Cc1ccc(Cl)cc1N1CCN(C(=O)CN(C2CCCCC2)S(C)(=O)=O)CC1	nt	-4.9*	nt	7	nt	nt
SMILES	CYP2C19 inhib	Cav3 T inh	CYP2C9 act	HIV Rev-RRE inh	CYP2C9 inh	CYP2C19 activ
CCC(C)NC(=O)CSc1nc2ccc(N3CCOCC3)cc2c(=O)n1CCc1ccccc1 (stereo unspecified)	1	nt	0.9	nt	5	1
C=CCn1c(SCC(=O)c2cc(C)n(Cc3cccs3)c2C)nnc1-c1ccncc1	44	1.3	0.6	nt	36	0.6
COc1ccc(CNC(=O)Nc2ccc(C)cc2)cc1	40	0.031	1.2	5	-15	0.6
CCCn1c(C)nc2c(c1=O)c1nc3ccccc3nc1n2CCc1ccccc1	nt	nt	nt	10	nt	nt
Cc1nnc(NC(=O)c2oc3c(ccc4ccccc43)c2C)s1	22	-0.66	1	-1	-1	0.8
CCOC(=O)c1cc(-c2ccc(C#N)cc2)nc2c1c(C)nn2CCC#N	11	-0.99	0.5	13	52*	0.9
Cn1c(CN2CCC(C(N)=O)CC2)c(C#N)c2ccccc21	nt	0.38	nt	5	nt	nt
O=C1c2ccccc2C(=O)N1c1ccc(Cl)cn1	8	nt	0.9	5	8	0.9
CCc1ccc(NC(=O)C2C3C=CC(C4CC34)C2C(=O)O)cc1 (stereo unspecified)	nt	0.09	nt	2	nt	nt
O=C(O)C1C2C=CC(C2)C1C(=O)NCc1cccnc1 (stereo unspecified)	nt	nt	nt	1	nt	nt
COc1ccc(NC(=O)CSc2nc(C)cs2)cc1OC	47	1.1	0.6	1	43	0.5
COc1ccccc1S(=O)(=O)Cc1ccc(C(=O)NC(C)c2ccc3c(c2)OCCO3)o1 (stereo unspecified)	52*	0.57	0.4	2	62*	0.5
O=S(=O)(NCCc1ccccc1)c1cccc2nsnc12	99*	-0.35	0.4	-1	59*	0
COc1cc(-c2nnc(SCC(=O)Nc3cc(C)on3)n2C)cc(OC)c1O	5	0.87	1	6	-2	1
O=C(CN1CCOCC1)N1CCN(c2ccc3ccccc3n2)CC1	nt	0.33	nt	nt	nt	nt
COc1cc(/C=C2/C(=N)N3C=CSC3=NC2=O)ccc1OCCCOc1cc(C)ccc1C	21	0.24	0.7	11	33	0.8
Cc1ccc(S(=O)(=O)c2c(N)n(Cc3ccco3)c3nc4ccccc4nc23)cc1	36	-4.2	0.3	60*	69*	0.6

Screening results: PubChem, several laboratories
